Experimental data as given in ChEMBL document CHEMBL1125455, “Novel anthraquinone inhibitors of human leukocyte elastase and cathepsin G” (J Med Chem, 1992).
pIC50: −log10 of the molar value. Activity calls are given as the source filed them. No cut-off for these calls is given here.

Legend:
[1] = biological target: T1, Neutrophil elastase (Homo sapiens) (UniProt P08246); test: Inhibitory activity against Human Leukocyte Elastase (HLE) at 53 uM concentration
T1 sequence (whole entry): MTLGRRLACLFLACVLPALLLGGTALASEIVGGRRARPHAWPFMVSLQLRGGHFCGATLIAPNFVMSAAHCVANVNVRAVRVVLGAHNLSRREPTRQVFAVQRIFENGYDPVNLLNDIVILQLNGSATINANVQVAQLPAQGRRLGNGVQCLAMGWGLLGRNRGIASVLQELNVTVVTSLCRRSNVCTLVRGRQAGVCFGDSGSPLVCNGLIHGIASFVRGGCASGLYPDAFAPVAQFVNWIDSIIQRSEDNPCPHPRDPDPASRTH
In short: (§1)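 Percent inhibition of enzyme activity at a single inhibitor concentration. Assays run at 25 °C in 0.1 M HEPES, 0.5 M NaCl, pH 7.5, with 9-11% DMSO. The method otherwise follows an earlier report.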

[2] = biological target: Chymotrypsinogen A (Bos taurus) (UniProt P00766); test: Inhibitory activity against Chymotrypsinogen at 53 uM concentration; in short: as §1
[3] = biological target: T2, Chymotrypsin-like elastase family member 2A (Sus scrofa) (UniProt P08419); test: Inhibitory activity against Porcine Pancreatic Elastase (PPE) at 53 uM concentration; NI = no inhibition; in short: as §1
T2 sequence (whole entry): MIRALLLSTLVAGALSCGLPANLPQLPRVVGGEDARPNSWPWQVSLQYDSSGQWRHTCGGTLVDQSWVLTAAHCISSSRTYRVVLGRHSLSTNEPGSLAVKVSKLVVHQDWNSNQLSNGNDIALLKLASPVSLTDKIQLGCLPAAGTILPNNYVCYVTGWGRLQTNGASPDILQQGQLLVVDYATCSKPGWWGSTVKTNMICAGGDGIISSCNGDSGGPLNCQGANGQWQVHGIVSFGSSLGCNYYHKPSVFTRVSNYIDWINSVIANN

Neutrophil elastase [4] = biological target: T3, Neutrophil elastase (Homo sapiens, UniProt P08246); test: Compound was tested for the enzyme inhibitory activity against Human Leukocyte Elastase (HLE) at 53 uM concentration; in short: as §1
T3 sequence (P08246 whole entry): T1 sequence (whole entry)

[5] = biological target: T4, Cathepsin G (Homo sapiens) (UniProt P08311); test: Inhibitory activity against Cathepsin G (CatG) at 53 uM concentration; in short: as §1
T4 sequence (whole entry): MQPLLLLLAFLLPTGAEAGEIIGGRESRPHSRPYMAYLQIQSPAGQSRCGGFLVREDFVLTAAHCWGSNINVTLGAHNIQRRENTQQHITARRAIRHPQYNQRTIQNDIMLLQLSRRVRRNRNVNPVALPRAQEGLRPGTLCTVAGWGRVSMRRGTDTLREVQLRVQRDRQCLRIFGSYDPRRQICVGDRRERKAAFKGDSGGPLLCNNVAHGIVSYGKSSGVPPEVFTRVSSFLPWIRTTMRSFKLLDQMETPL

[6] = biological target: T2, Chymotrypsin-like elastase family member 2A (Sus scrofa); test: Inhibitory activity against Porcine Pancreatic Elastase (PPE) at 30 uM concentration; NI = no inhibition
[7] = biological target: T1, Neutrophil elastase (Homo sapiens); test: Inhibitory activity against Human Leukocyte Elastase (HLE) at 30 uM concentration
Neutrophil elastase [8] = biological target: T3, Neutrophil elastase; test: Compound was tested for the enzyme inhibitory activity against Human Leukocyte Elastase (HLE) at 30 uM concentration
[9] = biological target: T4, Cathepsin G (Homo sapiens); test: Inhibitory activity against Cathepsin G (CatG) at 30 uM concentration
[10] = biological target: T1, Neutrophil elastase (Homo sapiens); test: Inhibitory activity against Human Leukocyte Elastase (HLE) at 65 uM concentration
[11] = biological target: T2, Chymotrypsin-like elastase family member 2A (Sus scrofa); test: Inhibitory activity against Porcine Pancreatic Elastase (PPE) at 65 uM concentration; NI = no inhibition
Neutrophil elastase [12] = biological target: T3, Neutrophil elastase; test: Compound was tested for the enzyme inhibitory activity against Human Leukocyte Elastase (HLE) at 65 uM concentration
[13] = biological target: T4, Cathepsin G (Homo sapiens); test: Inhibitory activity against Cathepsin G (CatG) at 65 uM concentration
[14] = biological target: T1, Neutrophil elastase (Homo sapiens); test: Inhibitory activity against Human Leukocyte Elastase (HLE) at 55 uM concentration
[15] = biological target: T4, Cathepsin G (Homo sapiens); test: Inhibitory activity against Cathepsin G (CatG) at 55 uM concentration
[16] = biological target: Chymotrypsinogen A (Bos taurus) (UniProt P00766); test: Inhibitory activity against Chymotrypsinogen at 55 uM concentration
[17] = biological target: T2, Chymotrypsin-like elastase family member 2A (Sus scrofa); test: Inhibitory activity against Porcine Pancreatic Elastase (PPE) at 55 uM concentration; NI = no inhibition
Neutrophil elastase [18] = biological target: T3, Neutrophil elastase; test: Compound was tested for the enzyme inhibitory activity against Human Leukocyte Elastase (HLE) at 55 uM concentration
[19] = biological target: T2, Chymotrypsin-like elastase family member 2A (Sus scrofa); test: Inhibitory activity against Porcine Pancreatic Elastase (PPE) at 52 uM concentration; NI = no inhibition
[20] = biological target: T1, Neutrophil elastase (Homo sapiens); test: Inhibitory activity against Human Leukocyte Elastase (HLE) at 52 uM concentration
Neutrophil elastase [21] = biological target: T3, Neutrophil elastase; test: Compound was tested for the enzyme inhibitory activity against Human Leukocyte Elastase (HLE) at 52 uM concentration
[22] = biological target: Chymotrypsinogen A (Bos taurus) (UniProt P00766); test: Inhibitory activity against Chymotrypsinogen at 52 uM concentration; NI = no inhibition
[23] = biological target: Chymotrypsinogen A (Bos taurus) (UniProt P00766); test: Inhibitory activity against Chymotrypsinogen at 28 uM concentration; NI = no inhibition
Neutrophil elastase [24] = biological target: T3, Neutrophil elastase; test: Compound was tested for the enzyme inhibitory activity against Human Leukocyte Elastase (HLE) at 28 uM concentration
[25] = biological target: T2, Chymotrypsin-like elastase family member 2A (Sus scrofa); test: Inhibitory activity against Porcine Pancreatic Elastase (PPE) at 28 uM concentration; NI = no inhibition
[26] = biological target: T4, Cathepsin G (Homo sapiens); test: Inhibitory activity against Cathepsin G (CatG) at 28 uM concentration
[27] = biological target: T1, Neutrophil elastase (Homo sapiens); test: Inhibitory activity against Human Leukocyte Elastase (HLE) at 28 uM concentration
[28] = biological target: T2, Chymotrypsin-like elastase family member 2A (Sus scrofa); test: Inhibitory activity against Porcine Pancreatic Elastase (PPE) at 27 uM concentration; NI = no inhibition
[29] = biological target: T4, Cathepsin G (Homo sapiens); test: Inhibitory activity against Cathepsin G (CatG) at 27 uM concentration
[30] = biological target: T1, Neutrophil elastase (Homo sapiens); details: 27 uM
Neutrophil elastase [31] = biological target: T3, Neutrophil elastase; test: Compound was tested for the enzyme inhibitory activity against Human Leukocyte Elastase (HLE) at 27 uM concentration
[32] = biological target: Chymotrypsinogen A (Bos taurus) (UniProt P00766); test: Inhibitory activity against Chymotrypsinogen at 27 uM concentration

Cc1cc(O)c2c(c1)C(=O)c1cc(O)cc(O)c1C2=O [EMODIN]
inhibition [1]: 55% | inhibition [2]: 2% | inhibition [3]: inactive | pIC50 (Neutrophil elastase [4]): 4.28 | inhibition [5]: 42%

COc1cc(OC)c2c(c1)C(=O)c1cc(C(Br)Br)cc(OC)c1C2=O
inhibition [6]: inactive | inhibition [7]: 61% | pIC50 (Neutrophil elastase [8]): 4.77 | inhibition [9]: 24%

COc1cc(O)c2c(c1)C(=O)c1cc(C)cc(O)c1C2=O [PHYSCION]
inhibition [10]: 100% | inhibition [11]: inactive | pIC50 (Neutrophil elastase [12]): 5.21 | inhibition [13]: 39%

Cc1ccc2c(c1O)C(=O)c1c(O)cc(O)cc1C2=O
inhibition [14]: 100% | inhibition [15]: 13% | inhibition [16]: 5% | inhibition [17]: inactive | pIC50 (Neutrophil elastase [18]): 4.68

CC(=O)Oc1cc(OC(C)=O)c2c(c1)C(=O)c1ccc(C)c(OC(C)=O)c1C2=O
inhibition [19]: inactive | inhibition [20]: 96% | pIC50 (Neutrophil elastase [21]): 4.92 | inhibition [22]: inactive

Cc1cc(O)c2c(c1)C(=O)c1cccc(O)c1C2=O [CHRYSOPHANOL]
inhibition [23]: inactive | pIC50 (Neutrophil elastase [24]): 4.74 | inhibition [25]: inactive | inhibition [26]: 39% | inhibition [27]: 79%

COc1cc(OC)c2c(c1)C(=O)c1ccc(C)c(O)c1C2=O
inhibition [28]: inactive | inhibition [29]: 4% | inhibition [30]: 80% | pIC50 (Neutrophil elastase [31]): 4.89 | inhibition [32]: 7%
